Source: ChEMBL document CHEMBL1146501, “Microbial transformation of isosteviol and inhibitory effects on Epstein-Barr virus activation of the transformation products” (J Nat Prod, 2004)

What was measured:
Assay type in all cases: cell-based
Raji [1] = assay: Inhibition of 12-O-tetradecanoylphorbol-13-acetate-induced EBV-early antigen activation in human Raji cells assessed as EA activation at 10 molar ratio after 48 hrs relative to TPA; design: scale not given: the % may be the effect or the level left; conditions: human gammaherpesvirus 4
In short: (§1)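 EBV genome-carrying nonproducer Raji lymphoblastoid cells grown in 10% FBS RPMI 1640. Cells were incubated at 37 °C for 48 h with n-butyric acid (4 mM) and TPA (32 pmol, 20 ng/mL) in DMSO, plus test compound in DMSO. Smears were stained with EA-positive nasopharyngeal carcinoma patient sera and read by indirect immunofluorescence, counting ≥500 cells per assay, run twice. Average EA induction is expressed relative to butyrate+TPA control.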

Raji [2] = assay: Inhibition of 12-O-tetradecanoylphorbol-13-acetate-induced EBV-early antigen activation in human Raji cells assessed as EA activation at 1000 molar ratio after 48 hrs relative to TPA; design: scale not given: the % may be the effect or the level left; conditions: human gammaherpesvirus 4; in short: as §1
Raji [3] = assay: Inhibition of 12-O-tetradecanoylphorbol-13-acetate-induced EBV-early antigen activation in human Raji cells assessed as EA activation at 100 molar ratio after 48 hrs relative to TPA; design: scale not given: the % may be the effect or the level left; conditions: human gammaherpesvirus 4; in short: as §1
[4] = Cytotoxicity against human Raji cells assessed as cell viability at 1000 molar ratio by trypan blue assay; conditions: read-out: Activity
Raji [5] = assay: Inhibition of 12-O-tetradecanoylphorbol-13-acetate-induced EBV-early antigen activation in human Raji cells assessed as EA activation at 500 molar ratio after 48 hrs relative to TPA; design: scale not given: the % may be the effect or the level left; conditions: human gammaherpesvirus 4; in short: as §1

Row | Compound | Activity (Raji [1]) [%] | Activity (Raji [2]) [%] | Activity (Raji [3]) [%] | viability at 1000 molar ratio [4] [%] | Activity (Raji [5]) [%]
1 | CC1=C(/C=C/C(C)=C/C=C/C(C)=C/C=C/C=C(C)/C=C/C=C(C)/C=C/C2=C(C)CCCC2(C)C)C(C)(C)CCC1 | 100 | 8.6 | – | – | –
2 | C[C@@]12CC[C@@H]3[C@@](CC1=O)(C2)C(=O)C[C@H]1[C@@]3(C)CCC[C@@]1(C)C(=O)O | 94.5 | 7.4 | 72.3 | 60 | 35.1
3 | C[C@@]12CCC[C@@](C)(C(=O)O)[C@H]1CC[C@]13CC(=O)[C@](C)(C1)[C@H](O)C[C@H]32 | 93.2 | 5.7 | 75.1 | 60 | 40
4 | C=C1C[C@@]23CC[C@H]4[C@@](C)(CCC[C@@]4(C)C(=O)O[C@@H]4O[C@H](CO)[C@@H](O)[C@H](O)[C@H]4O)[C@@H]2CC[C@]1(O[C@@H]1O[C@H](CO)[C@@H](O)[C@H](O)[C@H]1O[C@@H]1O[C@H](CO)[C@@H](O)[C@H](O)[C@H]1O)C3 [STEVIOSIDE] | 100 | 12.5 | 78.9 | 60 | 46.2
5 | C[C@@]12CC[C@H]3[C@]4(C)CCC[C@@](C)(C(=O)O)[C@H]4C[C@H](O)[C@]3(CC1=O)C2 | 94.6 | 6.9 | 76.3 | 60 | 41.7
6 | C[C@@]12C[C@H](O)[C@@H]3[C@@](CC[C@H]4[C@@]3(C)CCC[C@@]4(C)C(=O)O)(CC1=O)C2 | 91 | 4 | 74.1 | 60 | 39.8
7 | C[C@@]12CC[C@@H]3[C@@](CC[C@H]4[C@@]3(C)CCC[C@@]4(C)C(=O)O)(CC1=O)C2 [ISOSTEVIOL] | 98.8 | 12.3 | 80 | 60 | 46.7
8 | C[C@@]12CCC[C@@](C)(C(=O)O)[C@H]1CC[C@@]13CC(=O)[C@@](CO)(CC[C@H]12)C3 | 95.7 | 8.2 | 77 | 60 | 42.6
